From ChEMBL document CHEMBL4020832, “Development of (6 R)-2-Nitro-6-[4-(trifluoromethoxy)phenoxy]-6,7-dihydro-5 H-imidazo[2,1- b][1,3]oxazine (DNDI-8219): A New Lead for Visceral Leishmaniasis” (J Med Chem, 2018)

Experiments:
Mus musculus [1] = assay: Cmax in Swiss albino mouse at 40 mg/kg, po by LC-MS/MS analysis; type: ADME, organism-based; design: dose 40 mg/kg, route oral; conditions: in vivo
Syrian golden hamster = assay: Oral bioavailability in golden Syrian hamster at 40 mg/kg by LC-MS/MS analysis; type: ADME, organism-based, Mesocricetus auratus; conditions: in vivo
Liver [2] = assay: Metabolic stability in human liver microsomes assessed as parent compound remaining at 1 uM after 1 hr; type: ADME, microsome
[3] = Metabolic stability in hamster liver microsomes assessed as parent compound remaining at 1 uM after 1 hr; type: ADME, microsome; conditions: read-out: Stability
[4] = Metabolic stability in hamster liver microsomes assessed as parent compound remaining at 0.5 uM after 0.5 hr; type: ADME, microsome; conditions: read-out: Stability
Mus musculus [5] = assay: Tmax in Swiss albino mouse at 40 mg/kg, po by LC-MS/MS analysis; type: ADME, organism-based; conditions: in vivo
[6] = Half life in Swiss albino mouse at 40 mg/kg, po by LC-MS/MS analysis; type: ADME, organism-based; conditions: in vivo
Mus musculus [7] = assay: AUClast in Swiss albino mouse at 40 mg/kg, po after 24 to 48 hrs by LC-MS/MS analysis; type: ADME, organism-based; conditions: in vivo
[8] = Initial concentration in golden Syrian hamster at 2 mg/kg, iv by LC-MS/MS analysis; type: ADME, organism-based, Mesocricetus auratus; conditions: in vivo
Method in brief: (§1)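 Fasted female golden Syrian hamsters given 2 mg/kg iv as a solution in 20% NMP and 40% PEG-400 in citrate buffer pH 3. Plasma concentrations determined by LC–MS/MS to derive PK parameters.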

[9] = Clearance in golden Syrian hamster at 2 mg/kg, iv by LC-MS/MS analysis; type: ADME, organism-based, Mesocricetus auratus; conditions: in vivo
[10] = Volume of distribution at steady state in golden Syrian hamster at 2 mg/kg, iv by LC-MS/MS analysis; type: ADME, organism-based, Mesocricetus auratus; conditions: in vivo, read-out: Vdss; method in brief: as §1
[11] = Half life in golden Syrian hamster at 2 mg/kg, iv by LC-MS/MS analysis; type: ADME, organism-based, Mesocricetus auratus; conditions: in vivo
Method in brief: (§2)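 Fasted female golden Syrian hamsters. IV dose was 2 mg/kg as a solution in 20% NMP and 40% PEG-400 in citrate buffer (pH 3). Oral dosing at 40–50 mg/kg used PEG-400 as vehicle. Plasma was quantified by LC–MS/MS. AUClast was taken to the last time point (24 or 48 h).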

[12] = AUClast in golden Syrian hamster at 2 mg/kg, iv after 24 to 48 hrs by LC-MS/MS analysis; type: ADME, organism-based, Mesocricetus auratus; conditions: in vivo; method in brief: as §2
[13] = Cmax in golden Syrian hamster at 40 mg/kg, po by LC-MS/MS analysis; type: ADME, organism-based, Mesocricetus auratus; design: dose 40 mg/kg, route oral; conditions: in vivo; method in brief: as §2
[14] = Half life in golden Syrian hamster at 40 mg/kg, po by LC-MS/MS analysis; type: ADME, organism-based, Mesocricetus auratus; conditions: in vivo
[15] = AUClast in golden Syrian hamster at 40 mg/kg, po after 24 to 48 hrs by LC-MS/MS analysis; type: ADME, organism-based, Mesocricetus auratus; conditions: in vivo; method in brief: as §2
Liver [16] = assay: Metabolic stability in CD-1 mouse liver microsomes assessed as parent compound remaining at 1 uM after 1 hr; type: ADME, microsome
[17] = Tmax in golden Syrian hamster at 40 mg/kg, po by LC-MS/MS analysis; type: ADME, organism-based, Mesocricetus auratus; conditions: in vivo

| SMILES | Cmax (Mus musculus [1]) | F (Syrian golden hamster) | Stability (Liver [2]) | remaining at 1 h, 1 µM [3] | remaining at 0.5 h, 0.5 µM [4] | Tmax (Mus musculus [5]) | half-life [6] | AUClast (Mus musculus [7]) | C0 [8] | clearance [9] | Vd [10] | half-life [11] | AUC(0-t) [12] | Cmax [13] | half-life [14] | AUC(0-t) [15] | Stability (Liver [16]) | Tmax [17] |
| --- | --- | --- | --- | --- | --- | --- | --- | --- | --- | --- | --- | --- | --- | --- | --- | --- | --- | --- |
| O=[N+]([O-])c1cn2c(n1)OC[C@H](OCc1ccc(-c3ccc(OC(F)(F)F)cc3)cn1)C2 | 16000 ng/mL | 100% | 27% | 10% | 61% | 4.7 h | 9.4 h | 211000 ng·h/mL | 650 ng/mL | 23 mL/min/kg | 8.2 L/kg | 6.3 h | 1300 ng·h/mL | 5700 ng/mL | 5.8 h | 62700 ng·h/mL |  |  |
| O=[N+]([O-])c1cn2c(n1)OC[C@H](OCc1ccc(-c3ccc(OC(F)(F)F)cc3F)nc1)C2 |  |  | 37% | 9.2% |  |  |  |  |  | 8.8 mL/min/kg | 3.2 L/kg | 5.3 h | 3690 ng·h/mL | 4700 ng/mL | 5.8 h | 46500 ng·h/mL | 41% | 3.3 h |
